Activity calls are given as the source filed them. The rule behind the calls is not given here.
How the values were obtained:
HeLa [1] = test: Antiproliferative activity against human HeLa cells after 48 hrs by MTT assay; format: functional
Method in brief: (§1)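 Cells were seeded at 2 × 10^4 cells/mL, allowed to adhere 24 h, then exposed 48 h to a concentration series, with DMSO as control. MTT was added for 2 h at 37 °C, formazan dissolved in DMSO and OD read at 490 nm. GI50 is the concentration giving 50% viability loss versus DMSO; 8 replicates, at least two independent experiments, ± SD.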

MCF7 = test: Antiproliferative activity against human MCF7 cells after 48 hrs by MTT assay; format: functional; conditions: MCF7, 48 h; method in brief: as §1
Jurkat [2] = test: Induction of apoptosis in human Jurkat cells assessed as cleavage of caspase 3 substrate DEVD-p-nitroanaline 2 hrs by spectrophotometric analysis; format: functional, cell-based
Method in brief: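 Jurkat cells (RPMI-1640, 10% FBS) were treated at 0.1, 0.5 and 1 μM alongside DMSO control. Lysates from 1 × 10^6 cells were normalized by BCA protein assay, then incubated with DEVD-pNA substrate for 2 h at 37 °C. Read at 405 nm and expressed relative to DMSO set as one. Quadruplicates, repeated at least twice.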

Bos taurus [3] = species: Bos taurus; test: Inhibition of purified bovine tubulin polymerization assessed as microtubule destabilization at 25 uM after 20 mins by fluorescence spectrophotometric analysis
Method in brief: (§2)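 Purified bovine tubulin was incubated at 37 °C in buffer with 10% glycerol and 1 mM GTP, each agent in a separate run, against a 0.05% DMSO control. Polymerization was followed by fluorescence spectrophotometry for 20 min, reading every 15 s.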

Bos taurus [4] = species: Bos taurus; test: Inhibition of purified bovine tubulin polymerization assessed as microtubule destabilization at 3 uM after 20 mins by fluorescence spectrophotometric analysis relative to control; method in brief: as §2
HeLa [5] = test: Antimitotic activity in human HeLa cells assessed as visible deffect in mitotic spindle formation at 10 uM after 3 hrs by inverted microscopic analysis; format: functional, cell-based
Method in brief: (§3)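 HeLa cells in DMEM with 10% fetal calf serum, pyruvate, bicarbonate and PSF were treated 3 h with compound solubilized in DMSO and prediluted in medium, or with 0.1% DMSO carrier. Cells were fixed in methanol at −20°C and blocked 1 h in PBS-5% BSA. They were stained overnight at 4°C for tubulin, Hec1 and Hoechst 33342, then imaged by epifluorescence with structured illumination.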

HeLa [6] = test: Antimitotic activity in human HeLa cells assessed as disruption of interphase microtubule organization at 10 uM after 3 hrs by inverted microscopic analysis; format: functional, cell-based; method in brief: as §3
HeLa [7] = test: Antimitotic activity in human HeLa cells assessed as visible deffect in microtubule organization at 5 nM after 3 hrs by inverted microscopic analysis; format: functional, cell-based; method in brief: as §3
HeLa [8] = test: Antimitotic activity in human HeLa cells assessed as disruption of mitotic microtubule organization at 5 nM after 3 hrs by inverted microscopic analysis; format: functional, cell-based
Method in brief: (§4)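 HeLa cells in DMEM with 10% fetal calf serum, pyruvate, bicarbonate and PSF were exposed for 3 h to compound diluted from DMSO stock into medium, carrier 0.1% DMSO. Cells were fixed in methanol at −20 °C, blocked 1 h in PBS with 5% BSA, then stained overnight at 4 °C with anti-tubulin, anti-Hec1 and Hoechst 33342. Imaged by epifluorescence microscopy with structured illumination.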

HeLa [9] = test: Antimitotic activity in human HeLa cells assessed as disruption of interphase microtubule organization at 5 nM after 3 hrs by inverted microscopic analysis; format: functional, cell-based; method in brief: as §4
HeLa [10] = test: Antimitotic activity in human HeLa cells assessed as nucleated microtubule at 10 uM after 3 hrs by inverted microscopic analysis; format: functional, cell-based; method in brief: as §4
Jurkat [11] = test: Induction of apoptosis in human Jurkat cells at 5 to 8 nM after 48 hrs by annexinV-propidium iodide staining based FITC analysis; format: functional, cell-based
Method in brief: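 Jurkat cells plated at 2 × 10^5 cells/mL were exposed for 48 h across a concentration range. They were pelleted, resuspended in HHB containing CaCl2, propidium iodide and Annexin-V-FITC, and labelled 20 min at 37 °C. Annexin-V-positive cells were scored by flow cytometry as % apoptotic. Triplicates, repeated at least twice, ± SD.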

| Compound | GI50 (HeLa [1]) [nM] | GI50 (MCF7) [nM] | also measured |
| --- | --- | --- | --- |
| Cc1n[nH]c2c1C(c1cccc(Br)c1)C1=C(COC1=O)N2 (racemic) | 3000 | 4000 |  |
| O=C1OCC2=C1C(c1cc(Br)ccc1O)c1cn[nH]c1N2 (racemic) | 50 | 25 |  |
| O=C1OCC2=C1C(c1cc(Br)cc(Br)c1)c1ccc3c(O)cccc3c1N2 (racemic) | 21 | 23 |  |
| O=C1OCC2=C1C(c1cc(Br)cc(Br)c1)c1c([nH][nH]c1=O)N2 (racemic) | > 10000 | > 10000 |  |
| COc1cc(C2C3=C(COC3=O)Nc3c2ccc2ccccc32)cc(Br)c1OC (racemic) | 3 | 3 |  |
| Cc1n[nH]c2c1C(c1cncc(Br)c1)C1=C(COC1=O)N2 (racemic) | 3000 | 800 |  |
| O=C1OCC2=C1C(c1cc(Br)cc(Br)c1)c1ccc3ccc(O)cc3c1N2 (racemic) | 6 | 3 |  |
| COc1cc(C2C3=C(COC3=O)Nc3c2ccc2ccccc32)cc(OC)c1OC (racemic) | 3 | 3 |  |
| COc1cc(C2C3=C(COC3=O)Nc3c2ccc2ccc(O)cc32)cc(OC)c1OC (racemic) | 2 | 3 |  |
| O=C1OCC2=C1C(c1cc(Br)ccc1O)c1ccc3ccccc3c1N2 (racemic) | 3 | 3 |  |
| O=C1OCC2=C1C(c1cncc(Br)c1)c1ccc3ccccc3c1N2 (racemic) | 7 | 13 |  |
| COc1cc(C2C3=C(COC3=O)Nc3[nH]ncc32)cc(Br)c1OC (racemic) | 750 | 250 |  |
| O=C1OCC2=C1C(c1cccc(Br)c1)c1cn[nH]c1N2 (racemic) | 75 | 100 |  |
| COc1cc(C2C3=C(COC3=O)Nc3nc(SC)nc(N)c32)cc(OC)c1OC (racemic) | 125 | 170 |  |
| O=C1OCC2=C1C(c1cc(Br)ccc1O)c1ccc3ccc(O)cc3c1N2 (racemic) | 3 | 3 |  |
| O=C1OCC2=C1C(c1cc(Br)cc(Br)c1)c1cn[nH]c1N2 (racemic) | 25 | 25 | Activity (Jurkat [2]): Active; inhibition (Bos taurus [3]): Active |
| O=C1OCC2=C1C(c1cc(Br)cs1)c1ccc3ccccc3c1N2 (racemic) | 3 | 3 |  |
| O=C1OCC2=C1[C@@H](c1cc(Br)cc(Br)c1)c1ccc3ccccc3c1N2 | 19000 | 14000 |  |
| O=C1OCC2=C1C(c1cc(Br)cc(Br)c1)c1cc3c(cc1N2)CCCC3 (racemic) | 100 | 70 |  |
| O=C1OCC2=C1C(c1cc(Br)cc(Br)c1)c1ccc3[nH]ccc3c1N2 (racemic) | 114 | 21 |  |
| COc1cc(Br)cc(C2C3=C(COC3=O)Nc3[nH]nc(C)c32)c1O (racemic) | 35 | 100 |  |
| COc1cc(C2C3=C(COC3=O)Nc3cc4c(cc32)CCCC4)cc(OC)c1OC (racemic) | 18 | 19 |  |
| O=C1OCC2=C1C(c1cc(Br)cs1)c1cn[nH]c1N2 (racemic) | 1150 | 740 |  |
| COc1cc(C2C3=C(COC3=O)Nc3[nH]nc(C)c32)cc(Br)c1OC (racemic) | 750 | 1000 |  |
| O=C1OCC2=C1C(c1cncc(Br)c1)c1ccc3ccc(O)cc3c1N2 (racemic) | 3 | 3 |  |
| O=C1OCC2=C1[C@H](c1cc(Br)cc(Br)c1)c1ccc3ccccc3c1N2 | 9 | 9 |  |

| Compound | GI50 (HeLa [1]) [nM] | GI50 (MCF7) [nM] | also measured |
| --- | --- | --- | --- |
| CC(=O)O[C@H]1C(=O)[C@@]2(C)[C@H]([C@H](OC(=O)c3ccccc3)[C@]3(O)C[C@H](OC(=O)[C@H](O)[C@@H](NC(=O)c4ccccc4)c4ccccc4)C(C)=C1C3(C)C)[C@]1(OC(C)=O)CO[C@@H]1C[C@@H]2O |  |  | inhibition (Bos taurus [4]): inactive |
| CSc1nc(N)c2c(n1)NC1=C(C(=O)OC1)C2c1cc(Br)cc(Br)c1 (racemic) | 561 | 1020 |  |
| O=C1OCC2=C1C(c1cc(Br)cc(Br)c1)c1c(ccc3ccccc13)N2 (racemic) | 420 | 201 |  |
| COc1cc([C@@H]2c3cc4c(cc3[C@H](O)[C@H]3COC(=O)[C@H]23)OCO4)cc(OC)c1OC [PODOFILOX] | 20 | 10 | Activity (Jurkat [2]): Active; inhibition (Bos taurus [3]): Active; Activity (HeLa [5]): Active; Activity (HeLa [6]): inactive |
| COc1cc(C2C3=C(COC3=O)Nc3c2ccc2ccc(O)cc32)cc(Br)c1OC (racemic) | 2 | 3 |  |
| O=C1OCC2=C1C(c1cc(Br)cc(Br)c1)c1ccc3ccccc3c1N2 (racemic) | 16 | 14 |  |
| COc1cc2c(c(OC)c1OC)-c1ccc(OC)c(=O)cc1[C@@H](NC(C)=O)CC2 |  |  | Activity (HeLa [7]): inactive |
| COc1cc(C2C3=C(COC3=O)Nc3[nH]nc(C)c32)cc(OC)c1OC (racemic) | 5000 | 5000 |  |
| O=C1OCC2=C1C(c1cc(Br)cc(Br)c1O)c1cn[nH]c1N2 (racemic) | 20 | 10 | Activity (HeLa [8]): Active; Activity (HeLa [9]): Active; Activity (HeLa [10]): Active; Activity (Jurkat [11]): Active; Activity (Jurkat [2]): Active; inhibition (Bos taurus [3]): Active |
| COc1cc(C2C3=C(COC3=O)Nc3c2ccc2c(O)cccc32)cc(OC)c1OC (racemic) | 3 | 3 |  |
| O=C1OCC2=C1C(c1cc(Br)cs1)c1ccc3ccc(O)cc3c1N2 (racemic) | 3 | 3 |  |
| Nc1cc2c(c3ccccc13)NC1=C(C(=O)OC1)C2c1cc(Br)cc(Br)c1 (racemic) | 21 | 16 |  |
| O=C1OCC2=C1C(c1cncc(Br)c1)c1cn[nH]c1N2 (racemic) | 75 | 15 |  |
| Cc1n[nH]c2c1C(c1cc(Br)cc(Br)c1)C1=C(COC1=O)N2 (racemic) | 75 | 75 |  |
| COc1cc(Br)cc(C2C3=C(COC3=O)Nc3c2ccc2ccc(O)cc32)c1O (racemic) | 6 | 3 |  |
| COc1cccc(C2C3=C(COC3=O)Nc3[nH]ncc32)c1O (racemic) | 2000 | 500 |  |
| O=C1OCC2=C1C(c1cc(Br)cc(Br)c1O)c1ccc3ccccc3c1N2 (racemic) | 18 | 21 |  |
| COc1cc(Br)cc(C2C3=C(COC3=O)Nc3c2ccc2ccccc32)c1O (racemic) | 3 | 3 |  |
| COc1cc(C2C3=C(COC3=O)Nc3[nH]ncc32)cc(OC)c1OC (racemic) | 3000 | 250 |  |
| COc1cc(Br)cc(C2C3=C(COC3=O)Nc3[nH]ncc32)c1O (racemic) | 25 | 30 |  |
| Cc1n[nH]c2c1C(c1cc(Br)ccc1O)C1=C(COC1=O)N2 (racemic) | 300 | 250 |  |
| O=C1OCC2=C1C(c1cc(Br)cc(Br)c1O)c1ccc3ccc(O)cc3c1N2 (racemic) | 7 | 3 |  |
| COc1cc(C2C3=C(COC3=O)Nc3[nH][nH]c(=O)c32)cc(OC)c1OC (racemic) | > 10000 | > 10000 |  |
| COc1cc(C2C3=C(COC3=O)Nc3ccc4ccccc4c32)cc(OC)c1OC (racemic) | 540 | 121 |  |
| COc1cc(C2C3=C(COC3=O)Nc3c2ccc2[nH]ccc32)cc(OC)c1OC (racemic) | 19 | 22 |  |
